Measured values as given in publication PMC4011915 (mAbs, 2014).

B1: Clone 1B: 3xFLAG-tagged human aldolase C aa 101-210, 16 kDa (protein, UniProt P09972 101-210, looked up, fragment)
chain: KGIVVGIKVDKGVVPLAGTDGETTTQGLDGLSERCAQYKKDGADFAKWRCVLKISERTPSALAILENANVLARYASICQQNGIVPIVEPEILPDGDHDLKRCQYVTEKVL
modifications: 3xFLAG tag
B2: Clone 1: 3xFLAG-tagged human aldolase C aa 1-210, 26 kDa (protein, UniProt P09972 1-210, looked up, fragment)
chain: MPHSYPALSAEQKKELSDIALRIVAPGKGILAADESVGSMAKRLSQIGVENTEENRRLYRQVLFSADDRVKKCIGGVIFFHETLYQKDDNGVPFVRTIQDKGIVVGIKVDKGVVPLAGTDGETTTQGLDGLSERCAQYKKDGADFAKWRCVLKISERTPSALAILENANVLARYASICQQNGIVPIVEPEILPDGDHDLKRCQYVTEKVL
modifications: 3xFLAG tag
B3: full-length: 3xFLAG-tagged human aldolase C aa 1-364, 43 kDa (protein, UniProt P09972 1-364, looked up)
chain: MPHSYPALSAEQKKELSDIALRIVAPGKGILAADESVGSMAKRLSQIGVENTEENRRLYRQVLFSADDRVKKCIGGVIFFHETLYQKDDNGVPFVRTIQDKGIVVGIKVDKGVVPLAGTDGETTTQGLDGLSERCAQYKKDGADFAKWRCVLKISERTPSALAILENANVLARYASICQQNGIVPIVEPEILPDGDHDLKRCQYVTEKVLAAVYKALSDHHVYLEGTLLKPNMVTPGHACPIKYTPEEIAMATVTALRRTVPPAVPGVTFLSGGQSEEEASFNLNAINRCPLPRPWALTFSYGRALQASALNAWRGQRDNAGAATEEFIKRAEVNGLAAQGKYEGSGEDGGAAAQSLYIANHAY
modifications: full-length 3xFLAG tag
B4: Clone 1A: 3xFLAG-tagged human aldolase C aa 1-100, 15 kDa (protein, UniProt P09972 1-100, looked up, fragment)
chain: MPHSYPALSAEQKKELSDIALRIVAPGKGILAADESVGSMAKRLSQIGVENTEENRRLYRQVLFSADDRVKKCIGGVIFFHETLYQKDDNGVPFVRTIQD
modifications: 3xFLAG tag
B5: Clone 2: 3xFLAG-tagged human aldolase C aa 101-300, 25 kDa (protein, UniProt P09972 101-300, looked up, fragment)
chain: KGIVVGIKVDKGVVPLAGTDGETTTQGLDGLSERCAQYKKDGADFAKWRCVLKISERTPSALAILENANVLARYASICQQNGIVPIVEPEILPDGDHDLKRCQYVTEKVLAAVYKALSDHHVYLEGTLLKPNMVTPGHACPIKYTPEEIAMATVTALRRTVPPAVPGVTFLSGGQSEEEASFNLNAINRCPLPRPWALTF
modifications: 3xFLAG tag

Each molecule was assayed on 9F mAb (assay: Immunoblot of 3xFLAG-tagged aldolase C fragments in Neuro2a lysates with 9F mAb). Settings: Neuro2a total protein lysates; 15% SDS-PAGE; 9F 1:1000; ECL.
Type: binding, mouse
Outline: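 Neuro2a cells were plated without antibiotics to reach 70–90% confluence, transfected with lipofectamine 2000, given fresh medium at 6h and grown 48h at 37 °C. Lysis was 30 min on ice in 50mM Tris-HCl pH 7.5, 150mM NaCl, 0.1% Triton X-100 and 0.5 mM PMSF, cleared at 16000xg. Blots went onto nitrocellulose, blocked 1h in 5% milk/T-PBS. Primary 1h RT or overnight 4 °C; HRP anti-mouse 1:5000, 45min. α-tubulin loading control.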

Row | Molecule | recognition of 3xFLAG-tagged aldolase C fragment by 9F mAb
1 | B1 | detected Clone 1A (15kDa) but not Clone 1B
2 | B2 | recognized
3 | B3 | recognized
4 | B4 | detected
5 | B5 | absence of ECL signal
